What was measured:
[1] = Stability in pH 2.0 simulated gastric fluid assessed as compound degradation to beta-lactam ring open products at 1 uM after 60 mins by LC-MS/MS method; assay type: ADME; conditions: read-out: Drug degradation
Summary of the method: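 Incubation was in simulated gastric fluid (SGF, pH 2.0) for 60 min, with loss to the β-lactam ring-opened product measured by LC-MS/MS.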

[2] = Stability in pH 6.5 simulated gastrointestinal fluid assessed as compound remaining at 50 uM after 3 hrs by LC-MS/MS method; assay type: ADME; conditions: read-out: Stability
Summary of the method: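 Compounds at 50 μM were incubated in fasted-state simulated intestinal fluid (FaSSIF, pH 6.5) for over 3 h. Percent remaining was determined by LC-MS/MS.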

[3] = Stability in pH 7.4 phosphate buffer assessed as compound remaining at 50 uM after 3 hrs by LC-MS/MS method; assay type: physicochemical; conditions: read-out: Stability
[4] = AUC (0 to 8 hrs) in fasted Sprague-Dawley rat at 4.41 mg/kg dosed through intraduodenal route by LC-MS/MS method; assay type: ADME, organism-based; parameters: time < 8 hr, dose 4.41 mg/kg, route intraduodenal; conditions: plasma
Summary of the method: (§1)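 Prodrugs were given intraduodenally to bypass stomach acid. Plasma was sampled at intervals over 8 h, and parent prodrug, the two monoester metabolites and ertapenem were quantified by LC-MS/MS. The lower limit of quantitation was 5 nM. AUC(0–8) was used, and it differed from AUC(0–∞) by ±20%. Vehicles were 30% Captisol or 0.5% methylcellulose, as solution or suspension depending on compound.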

[5] = test system: Rattus norvegicus; assay: AUC (0 to 8 hrs) in fasted Sprague-Dawley rat assessed as ertapenem level at 4.41 mg/kg dosed through intraduodenal route by LC-MS/MS method; assay type: ADME, organism-based, Plasma; parameters: time < 8 hr, dose 4.41 mg/kg, route intraduodenal; conditions: in vivo, other; summary of the method: as §1
[6] = test system: Rattus norvegicus; assay: AUC (0 to 8 hrs) in fasted Sprague-Dawley rat assessed as 8-OH, C-3 ester level at 4.41 mg/kg dosed through intraduodenal route by LC-MS/MS method; assay type: ADME, organism-based, Plasma; parameters: time < 8 hr, dose 4.41 mg/kg, route intraduodenal; conditions: in vivo, other; summary of the method: as §1
[7] = test system: Rattus norvegicus; assay: AUC (0 to 8 hrs) in fasted Sprague-Dawley rat assessed as 8-OH, benzoate ester level at 4.41 mg/kg dosed through intraduodenal route by LC-MS/MS method; assay type: ADME, organism-based, Plasma; parameters: time < 8 hr, dose 4.41 mg/kg, route intraduodenal; conditions: in vivo, other; summary of the method: as §1
[8] = test system: Rattus norvegicus; assay: Oral bioavailability in fasted Sprague-Dawley rat assessed as ertapenem level at 4.41 mg/kg dosed through intraduodenal route by LC-MS/MS method; assay type: ADME, organism-based; conditions: in vivo
Summary of the method: (§2)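 After intraduodenal dosing, plasma over 8 h was analysed by LC-MS/MS. Bioavailability was calculated as dose-normalized AUC of ertapenem formed from the prodrug divided by dose-normalized AUC of ertapenem dosed iv. Vehicle was 30% Captisol or 0.5% methylcellulose.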

[9] = test system: Rattus norvegicus; assay: Oral bioavailability in fasted Sprague-Dawley rat assessed as ertapenem and monoetser metabolites level at 4.41 mg/kg dosed through intraduodenal route by LC-MS/MS method; assay type: ADME, organism-based; conditions: in vivo
Summary of the method: (§3)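 Total absorption followed intraduodenal dosing with LC-MS/MS of plasma over 8 h. It was calculated as the combined dose-normalized AUC of circulating parent prodrug, ertapenem and two monoesters, divided by dose-normalized AUC of ertapenem given iv. Vehicle was 30% Captisol or 0.5% methylcellulose.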

[10] = test system: Canis familiaris; assay: (§4) AUC (0 to 8 hrs) in fasted Beagle dog at 10 mg/kg dosed through intraduodenal route by LC-MS/MS method; assay type: ADME, organism-based, Canis lupus familiaris, Plasma; parameters: time < 8 hr, dose 10 mg/kg, route intraduodenal; conditions: in vivo, other, 8 h; summary of the method: as §1
[11] = test system: Canis familiaris; assay: AUC (0 to 8 hrs) in fasted Beagle dog assessed as 8-OH, C-3 ester level at 10 mg/kg dosed through intraduodenal route by LC-MS/MS method; assay type: ADME, organism-based, Canis lupus familiaris, Plasma; parameters: time < 8 hr, dose 10 mg/kg, route intraduodenal; conditions: in vivo, other; summary of the method: as §1
[12] = test system: Canis familiaris; assay: AUC (0 to 8 hrs) in fasted Beagle dog assessed as 8-OH, benzoate ester level at 10 mg/kg dosed through intraduodenal route by LC-MS/MS method; assay type: ADME, organism-based, Canis lupus familiaris, Plasma; parameters: time < 8 hr, dose 10 mg/kg, route intraduodenal; conditions: in vivo, other; summary of the method: as §1
[13] = test system: Canis familiaris; assay: Oral bioavailability in fasted Beagle dog assessed as ertapenem level at 10 mg/kg dosed through intraduodenal route by LC-MS/MS method; assay type: ADME, organism-based, Canis lupus familiaris; conditions: in vivo; summary of the method: as §2
[14] = test system: Canis familiaris; assay: Oral bioavailability in fasted Beagle dog assessed as assessed as ertapenem and monoetser metabolites level at 10 mg/kg dosed through intraduodenal route by LC-MS/MS method; assay type: ADME, organism-based, Canis lupus familiaris; conditions: in vivo; summary of the method: as §3
[15] = test system: Rattus norvegicus; assay: AUC (0 to 8 hrs) in fasted Sprague-Dawley rat at 10 mg/kg dosed through intraduodenal route by LC-MS/MS method; assay type: ADME, organism-based, Plasma; parameters: time < 8 hr, dose 10 mg/kg, route intraduodenal; conditions: in vivo, other, 8 h, BLD = below limit of detection; summary of the method: as §1
[16] = test system: Rattus norvegicus; assay: AUC (0 to 8 hrs) in fasted Sprague-Dawley rat assessed as 8-OH, C-3 ester level at 10 mg/kg dosed through intraduodenal route by LC-MS/MS method; assay type: ADME, organism-based, Plasma; parameters: time < 8 hr, dose 10 mg/kg, route intraduodenal; conditions: in vivo, other, BLD = below limit of detection; summary of the method: as §1
[17] = test system: Rattus norvegicus; assay: AUC (0 to 8 hrs) in fasted Sprague-Dawley rat assessed as 8-OH, benzoate ester level at 10 mg/kg dosed through intraduodenal route by LC-MS/MS method; assay type: ADME, organism-based, Plasma; parameters: time < 8 hr, dose 10 mg/kg, route intraduodenal; conditions: in vivo, other, BLD = below limit of detection; summary of the method: as §1
[18] = test system: Rattus norvegicus; assay: Oral bioavailability in fasted Sprague-Dawley rat assessed as ertapenem level at 10 mg/kg dosed through intraduodenal route by LC-MS/MS method; assay type: ADME, organism-based; conditions: in vivo; summary of the method: as §2
[19] = test system: Rattus norvegicus; assay: Oral bioavailability in fasted Sprague-Dawley rat assessed as ertapenem and monoetser metabolites level at 10 mg/kg dosed through intraduodenal route by LC-MS/MS method; assay type: ADME, organism-based; conditions: in vivo; summary of the method: as §3
[20] = Stability in rat plasma assessed as compound remaining at 50 uM at 37 degC after 60 mins by LC-MS/MS method; assay type: ADME, cell-free; conditions: read-out: Stability
Summary of the method: (§5)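 Prodrugs were incubated in rat or human plasma for 60 min. Disappearance of prodrug and concomitant appearance of ertapenem were followed by LC-MS/MS, and in selected cases monoesters from partial hydrolysis were also monitored. Ertapenem itself was incubated the same way as a control.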

[21] = Stability in human plasma assessed as compound remaining at 50 uM at 37 degC after 60 mins by LC-MS/MS method; assay type: ADME, cell-free; conditions: read-out: Stability; summary of the method: as §5
[22] = test system: Rattus norvegicus; assay: AUC (0 to 8 hrs) in fasted Sprague-Dawley rat assessed as ertapenem level at 10 mg/kg dosed through intraduodenal route by LC-MS/MS method; assay type: ADME, organism-based, Plasma; parameters: time < 8 hr, dose 10 mg/kg, route intraduodenal; conditions: in vivo, other; summary of the method: as §1
[23] = test system: Canis familiaris; assay: AUC (0 to 8 hrs) in fasted Beagle dog assessed as ertapenem level at 10 mg/kg dosed through intraduodenal route by LC-MS/MS method; assay type: ADME, organism-based, Canis lupus familiaris, Plasma; parameters: time < 8 hr, dose 10 mg/kg, route intraduodenal; conditions: in vivo, other; summary of the method: as §1
[24] = test system: Rattus norvegicus; assay: AUC (0 to 8 hrs) in fasted Sprague-Dawley rat at 7.4 mg/kg dosed through intraduodenal route by LC-MS/MS method; assay type: ADME, organism-based, Plasma; parameters: time < 8 hr, dose 7.4 mg/kg, route intraduodenal; conditions: in vivo, other, BLD = below limit of detection; summary of the method: as §1
[25] = test system: Rattus norvegicus; assay: AUC (0 to 8 hrs) in fasted Sprague-Dawley rat assessed as ertapenem level at 7.4 mg/kg dosed through intraduodenal route by LC-MS/MS method; assay type: ADME, organism-based, Plasma; parameters: time < 8 hr, dose 7.4 mg/kg, route intraduodenal; conditions: in vivo, other; summary of the method: as §1
[26] = test system: Rattus norvegicus; assay: Oral bioavailability in fasted Sprague-Dawley rat assessed as ertapenem level at 7.4 mg/kg dosed through intraduodenal route by LC-MS/MS method; assay type: ADME, organism-based; conditions: in vivo; summary of the method: as §2
[27] = test system: Rattus norvegicus; assay: Oral bioavailability in fasted Sprague-Dawley rat assessed as ertapenem and monoetser metabolites level at 7.4 mg/kg dosed through intraduodenal route by LC-MS/MS method; assay type: ADME, organism-based; conditions: in vivo; summary of the method: as §3
[28] = as §4; assay type: ADME, organism-based, Canis lupus familiaris, Plasma; parameters: time < 8 hr, dose 10 mg/kg, route intraduodenal; conditions: Beagle, plasma; summary of the method: as §1
[29] = Oral drug absorption in fasted Beagle dog at 10 mg/kg dosed through intraduodenal route by LC-MS/MS method; assay type: ADME, organism-based, Canis lupus familiaris; parameters: dose 10 mg/kg, route intraduodenal; conditions: in vivo; summary of the method: as §3

`CCOC(=O)C1=C(S[C@@H]2CN[C@H](C(=O)Nc3cccc(C(=O)OCC)c3)C2)[C@H](C)[C@@H]2[C@@H]([C@@H](C)O)C(=O)N12` gave a degraded at 1 h, 1 µM [1] of over 25%, a remaining at 3 h, 50 µM [2] of over 95% and a remaining at 3 h, 50 µM [3] of over 95%. The AUC(0-t) at 8 h [4] was 60 nM·h, the AUC [5] was 1500 nM·h and the AUC [6] was 100 nM·h. For the same molecule, the AUC [7] was 400 nM·h, the F [8] was 5% and the F [9] was 6.6%. For the same molecule, the AUC [10] was 5000 nM·h, the AUC [11] was 2200 nM·h and the AUC [12] was 3300 nM·h. It also gave an F [13] of 18.1% and an F [14] of 31.3%.
Molecule `C[C@@H](O)[C@H]1C(=O)N2C(C(=O)OCOC(=O)C(C)(C)C)=C(S[C@@H]3CN[C@H](C(=O)Nc4cccc(C(=O)OCOC(=O)C(C)(C)C)c4)C3)[C@H](C)[C@H]12` has a degraded at 1 h, 1 µM [1] of over 25%, a remaining at 3 h, 50 µM [2] of over 95% and a remaining at 3 h, 50 µM [3] of over 95%. The AUC [15] was “BLD”, the AUC [16] was “BLD” and the AUC [17] was “BLD”. The F [18] was 0.4%, the F [19] was 0.4% and the AUC ([10]; BLD = below limit of detection) was “BLD”. The AUC [11] was under 100 nM·h, the AUC ([12]; BLD = below limit of detection) was “BLD” and the F [13] was 3%. For the same molecule, the F [14] was 3.07%.
Work on `CC(C)C(=O)OCOC(=O)C1=C(S[C@@H]2CN[C@H](C(=O)Nc3cccc(C(=O)OCOC(=O)C(C)C)c3)C2)[C@H](C)[C@@H]2[C@@H]([C@@H](C)O)C(=O)N12` yielded a remaining at 1 h, 50 µM [20] of 1%, a remaining at 1 h, 50 µM [21] of 8% and a degraded at 1 h, 1 µM [1] of over 25%. The remaining at 3 h, 50 µM [2] was over 95%, the remaining at 3 h, 50 µM [3] was over 95% and the AUC [15] was “BLD”. For the same molecule, the AUC [22] was 900 nM·h, the AUC [16] was “BLD” and the AUC [17] was “BLD”. The F [18] was 1.8%, the F [19] was 1.8% and the AUC ([10]; BLD = below limit of detection) was “BLD”. The AUC [23] was 2200 nM·h, the AUC ([11]; BLD = below limit of detection) was “BLD” and the AUC ([12]; BLD = below limit of detection) was “BLD”. For the same molecule, the F [13] was 3.6% and the F [14] was 3.6%.
`Cc1oc(=O)oc1COC(=O)C1=C(S[C@@H]2CN[C@H](C(=O)Nc3cccc(C(=O)OCc4oc(=O)oc4C)c3)C2)[C@H](C)[C@@H]2[C@@H]([C@@H](C)O)C(=O)N12` gave a remaining at 1 h, 50 µM [20] of 0%, a degraded at 1 h, 1 µM [1] of over 25% and a remaining at 3 h, 50 µM [2] of over 95%. For the same molecule, the remaining at 3 h, 50 µM [3] was over 95%, the AUC [24] was “BLD” and the AUC [25] was 300 nM·h. It also gave an F [26] of 0.8% and an F [27] of 0.8%.
`CC(C)CCC[C@@H](C)[C@H]1CC[C@H]2[C@@H]3CC=C4C[C@@H](OC(=O)COC(=O)c5cccc(NC(=O)[C@@H]6C[C@H](SC7=C(C(=O)OCC(F)(F)F)N8C(=O)[C@H]([C@@H](C)O)[C@H]8[C@H]7C)CN6)c5)CC[C@]4(C)[C@H]3CC[C@]12C` gave a remaining at 1 h, 50 µM [20] of 97%, a remaining at 1 h, 50 µM [21] of 92% and a degraded at 1 h, 1 µM [1] of over 25%. The remaining at 3 h, 50 µM [2] was over 95%, the remaining at 3 h, 50 µM [3] was over 95% and the AUC(0-t) at 8 h [28] was under 100 nM·h. The AUC ([23]; BLD = below limit of detection) was “BLD”, the AUC ([11]; BLD = below limit of detection) was “BLD” and the F ([13]; BLD = below limit of detection) was “BLD”. The F [14] was 0.1% and the Fa [29] was under 0.1%.

From ChEMBL document CHEMBL3351346, “Design, synthesis, structure-function relationship, bioconversion, and pharmacokinetic evaluation of ertapenem prodrugs” (J Med Chem, 2014)
